# Values joined by “and” are separate entries in the source; they are usually repeats but may differ in a detail not shown here. Equal entries are not always repeated. Where two headings read alike, the source gives them in different places.
# How the values were obtained:
# OATP1B1 [1] = conditions: following a single 600 mg dose; cited from earlier work
# OATP1B3 [2] = conditions: following a single 600 mg dose; cited from earlier work
# OATP2B1 = conditions: cited from earlier work
# [3] = assay type: in vivo, human
# In short: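 Same crossover dosing (saline or 600 mg inhibitor i.v. over 30 min, then 4 mg s.c. fasting). Plasma was sampled from 5 min to 36 h post-dose and stored at −25°C. Quantification used validated LC-MS/MS (LLOQ 1.00 ng/mL; linear 1.00–2,000 ng/mL). Noncompartmental analysis: AUC0–t by linear trapezoidal rule; AUC0–∞ adds Ct/λz; CL/F = Dose/AUC0–∞. Treatment effect given as geometric mean ratios with 90% CI.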
# [4] = Safety and tolerability evaluation of study treatments in healthy subjects; assay type: in vivo, human; conditions: for Number of AEs reported: 14 subjects
# In short: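 Randomized, double-blind, two-period crossover in healthy adults with a 7–10 day washout. Each period gave 100 mL saline or 600 mg OATP inhibitor i.v. over 30 min, with bags and lines covered. This was followed by 4 mg test compound s.c. in the thigh under fasting. Monitoring throughout covered AEs, serious AEs, physical exam, vital signs, 12-lead ECG, body weight, clinical chemistry, hematology and coagulation.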
# OATP1B1 [5] = conditions: in vitro; ref Idorsia Pharmaceuticals, data on file; cited from earlier work
# OATP1B3 [6] = conditions: in vitro; ref Idorsia Pharmaceuticals, data on file; cited from earlier work
# MRP2 = conditions: in vitro; ref Idorsia Pharmaceuticals, data on file; cited from earlier work
# [7] = ref Idorsia Pharmaceuticals, data on file; cited from earlier work
# [8] = cited from earlier work
# platelet inhibition = conditions: single s.c. doses of 8 and 16 mg, postdose; cited from earlier work
# [9] = cited from earlier work; remark: listed apart in the source
# [10] = cited from earlier work; remark: listed apart in the source
# [11] = 600 mg rifampin i.v. before 4 mg selatogrel s.c.
# [12] = Treatment A: placebo + 4 mg selatogrel s.c., n = 13
# [13] = Treatment B: 600 mg rifampin i.v. + 4 mg selatogrel s.c., n = 13
# [14] = treatment B (rifampin) / A (placebo), n = 13
smiles,measurement,setting,value
CO[C@H]1/C=C/O[C@@]2(C)Oc3c(C)c(O)c4c(O)c(c(/C=N/N5CCN(C)CC5)c(O)c4c3C2=O)NC(=O)/C(C)=C\C=C\[C@H](C)[C@H](O)[C@@H](C)[C@@H](O)[C@@H](C)[C@H](OC(C)=O)[C@@H]1C [rifampin],Inhibition of OATP1B1,OATP1B1 [1],potent inhibitor
same,Inhibition of OATP1B3,OATP1B3 [2],potent inhibitor
same,Inhibition of OATP2B1,OATP2B1,not a potent inhibitor
"CCCCOC(=O)N1CCN(C(=O)[C@H](CP(=O)(O)O)NC(=O)c2cc(N3CC[C@H](OC)C3)nc(-c3ccccc3)n2)CC1 [selatogrel, 4‐((R)‐2‐{[6‐((S)‐3‐Methoxypyrrolidin‐1‐yl)‐2‐phenylpyrimidine‐4‐carbonyl]amino}‐ 3‐phosphonopropionyl)piperazine‐1‐carboxylic Acid Butyl Ester]",Decrease of CL/F with rifampin,[3]; [11],~ 30%
same,Decrease of Vd/F with rifampin,[3]; [11],~ 30%
same,Increase of AUC0–t with rifampin compared with placebo,[3]; [11],44%
same,Increase of AUC0–∞ with rifampin compared with placebo,[3]; [11],43% and ~40%
same,Increase of Cmax with rifampin compared with placebo,[3]; [11],19% and ~ 20%
same,"AUC0–t, geometric mean",[3]; [12],273.7 ng·h/mL
same,"AUC0–∞, geometric mean",[3]; [12],279.8 ng·h/mL
same,"CL/F, geometric mean",[3]; [12],14.3 L/h
same,"AUC0–t, geometric mean",[3]; [13],392.6 ng·h/mL
same,"AUC0–∞, geometric mean",[3]; [13],398.7 ng·h/mL
same,"CL/F, geometric mean",[3]; [13],10.0 L/h
same,"AUC0–t, geometric mean ratio B/A",[3]; [14],1.44
same,"AUC0–∞, geometric mean ratio B/A",[3]; [14],1.43
same,"CL/F, geometric mean ratio B/A",[3]; [14],0.70
same,"Cmax, geometric mean ratio B/A",[3]; [14],1.19
same,"Vd/F, geometric mean ratio B/A",[3]; [14],0.68
same,"t 1/2, geometric mean ratio B/A",[3]; [14],0.97
same,Intensity of AEs,[4]; both treatment periods,mild
same,Serious adverse events or AEs leading to discontinuation,[4]; both treatment periods,No serious adverse events or AEs leading to study discontinuation
same,Overall safety and tolerability,[4]; selatogrel 4 mg s.c. after rifampin or matching placebo,safe and well‐tolerated
same,Number of AEs reported,[4]; selatogrel 4 mg s.c. with 600 mg rifampin i.v. (treatment B),17
same,Number of AEs reported,[4]; selatogrel 4 mg s.c. with placebo (treatment A),8
same,Number of AEs considered related to study treatment,[4]; treatment period A (placebo + selatogrel),1
same,Substrate of OATP1B1,OATP1B1 [5],substrate
same,Substrate of OATP1B3,OATP1B3 [6],substrate
same,Substrate of MRP2,MRP2,substrate
same,transcellular permeability,[7],0.2 10^−6 cm/seconds
same,Exposure dose proportionality,[8]; dose range 1–32 mg,dose‐proportional exposure
same,Safety and tolerability in single-ascending dose study,[8]; dose range 1–32 mg,safe and well‐tolerated
same,Time of absorption after s.c. administration,[8]; s.c.,30 to 45 min
same,elimination half-life,[8]; s.c.,2 to 9 h
same,Time to reversal of pharmacodynamic effect,platelet inhibition,≤ 24 h
same,Plasma protein binding,[9],highly bound to plasma proteins
same,Route of elimination,[10],mainly eliminated unchanged via the biliary route

# Source: article PMC7485944 (Clinical and Translational Science, 2020)
